ChEMBL document CHEMBL1926542, “Synthesis and in vitro antiproliferative evaluation of pyrimido[5,4-c]quinoline-4-(3H)-one derivatives” (Eur J Med Chem, 2012)

Experiments:
Type in all cases: functional, cell-based
KB = test: Antiproliferative activity against human KB cells after 72 hrs by MTT assay
Summary of the method: (§1)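 Cells in 10% fetal calf serum, RPMI 1640 for all lines except MCF-7 (DMEM). Log-phase cells seeded at 2×10⁴ cells/ml, 37 °C, 5% CO₂. Compounds added after 24 h, then 72 h at 37 °C. MTT (5 mg/ml saline stock) for 3 h, formazan dissolved in DMSO, A570 read (ref 655 nm). IC₅₀ from dose-response curves. Mean of three independent experiments.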

MDA-MB-453 = test: Antiproliferative activity against human MDA-MB-453 cells after 72 hrs by MTT assay; conditions: MDA-MB-453, 72 h; summary of the method: as §1
[1] = Antiproliferative activity against human CNE2 cells after 72 hrs by MTT assay; conditions: CNE-2, 72 h; summary of the method: as §1
[2] = Antiproliferative activity against human GLC82 cells after 72 hrs by MTT assay; conditions: GLC82, 72 h; summary of the method: as §1
MCF7 = test: Antiproliferative activity against human MCF7 cells after 72 hrs by MTT assay; conditions: MCF7, 72 h; summary of the method: as §1
MGC-803 = test: Antiproliferative activity against human MGC803 cells after 72 hrs by MTT assay; conditions: MGC-803, 72 h; summary of the method: as §1

Row | Structure (SMILES) | IC50 (KB) | IC50 (MDA-MB-453) | IC50 [1] | IC50 [2] | IC50 (MCF7) | IC50 (MGC-803)
1 | CCCCn1cnc2c(c(C)nc3ccccc32)c1=O | > 50 µM | > 50 µM | > 50 µM | > 50 µM | > 50 µM | > 50 µM
2 | CCCn1cnc2c(c(C)nc3ccccc32)c1=O | > 50 µM | > 50 µM | > 50 µM | > 50 µM | > 50 µM | > 50 µM
3 | Cc1nc2ccccc2c2ncn(C(C)C)c(=O)c12 | > 50 µM | > 50 µM | > 50 µM | > 50 µM | > 50 µM | > 50 µM
4 | Cc1nc2ccccc2c2ncn(N)c(=O)c12 | > 50 µM | > 50 µM | > 50 µM | > 50 µM | > 50 µM | > 50 µM
5 | Cc1nc2ccccc2c2ncn(CCO)c(=O)c12 | > 50 µM | > 50 µM | > 50 µM | > 50 µM | > 50 µM | > 50 µM
6 | Cc1nc2ccccc2c2ncn(CCN)c(=O)c12 | 39.8 µM | 45.7 µM | > 50 µM | > 50 µM | 43.5 µM | 39.9 µM
7 | Cc1nc2ccccc2c2ncn(CCc3ccccc3)c(=O)c12 | > 50 µM | 49.5 µM | > 50 µM | 35.2 µM | > 50 µM | > 50 µM
8 | Cc1nc2ccccc2c2ncn(Cc3ccccc3)c(=O)c12 | > 50 µM | > 50 µM | 26.5 µM | > 50 µM | > 50 µM | > 50 µM
9 | CCn1cnc2c(c(C)nc3ccccc32)c1=O | > 50 µM | > 50 µM | > 50 µM | > 50 µM | > 50 µM | > 50 µM
10 | CCC(C)n1cnc2c(c(C)nc3ccccc32)c1=O (stereo not given) | > 50 µM | > 50 µM | > 50 µM | > 50 µM | > 50 µM | > 50 µM
11 | Cc1nc2ccccc2c2ncn(CC(C)C)c(=O)c12 | > 50 µM | > 50 µM | > 50 µM | > 50 µM | > 50 µM | > 50 µM
12 | Cc1nc2ccccc2c2nc(Oc3cccc4ccccc34)n(-c3ccc(Cl)cc3)c(=O)c12 | 33.9 µM | > 50 µM | 47 µM | 42.1 µM | 37.9 µM | 18.5 µM
13 | COc1ccccc1Oc1nc2c(c(C)nc3ccccc32)c(=O)n1-c1ccc(Cl)cc1 | 39.2 µM | 49.7 µM | > 50 µM | > 50 µM | 34 µM | > 50 µM
14 | Cc1nc2ccccc2c2nc(Oc3ccc(Br)cc3)n(-c3ccc(Cl)cc3)c(=O)c12 | 29.5 µM | 26.6 µM | 28.7 µM | > 50 µM | 35.7 µM | 15.3 µM
15 | Cc1nc2ccccc2c2nc(Oc3ccc4c(c3)OCO4)n(-c3ccc(Cl)cc3)c(=O)c12 | 30.9 µM | > 50 µM | 47.7 µM | > 50 µM | > 50 µM | > 50 µM
16 | Cc1nc2ccccc2c2nc(Oc3ccc([N+](=O)[O-])cc3Cl)n(-c3ccc(Cl)cc3)c(=O)c12 | 4.9 µM | 18.2 µM | 13.8 µM | 7.88 µM | 10.1 µM | 4.8 µM
17 | Cc1cc(Oc2nc3c(c(C)nc4ccccc43)c(=O)n2-c2ccc(F)cc2)ccc1Cl | > 50 µM | > 50 µM | > 50 µM | > 50 µM | > 50 µM | 41.4 µM
18 | Cc1nc2ccccc2c2nc(Oc3ccccc3Cl)n(-c3ccc(F)cc3)c(=O)c12 | > 50 µM | > 50 µM | > 50 µM | > 50 µM | > 50 µM | > 50 µM
19 | COc1ccccc1Oc1nc2c(c(C)nc3ccccc32)c(=O)n1-c1ccccc1 | > 50 µM | > 50 µM | > 50 µM | > 50 µM | 35.5 µM | > 50 µM
20 | Cc1nc2ccccc2c2nc(Oc3ccc(Cl)cc3Cl)n(-c3ccccc3)c(=O)c12 | 22.8 µM | > 50 µM | 42.9 µM | > 50 µM | > 50 µM | > 50 µM
21 | Cc1nc2ccccc2c2nc(NC(C)(C)C)n(-c3ccccc3)c(=O)c12 | > 50 µM | > 50 µM | > 50 µM | > 50 µM | > 50 µM | > 50 µM
22 | Cc1nc2ccccc2c2nc(Nc3ccc(Cl)cc3)n(N)c(=O)c12 | > 50 µM | > 50 µM | > 50 µM | > 50 µM | > 50 µM | > 50 µM
23 | Cc1nc2ccccc2c2nc(Nc3ccccc3)n(N)c(=O)c12 | 30.3 µM | > 50 µM | > 50 µM | > 50 µM | > 50 µM | 14.7 µM
24 | Cc1nc2ccccc2c2nc3n(-c4ccccc4)cnn3c(=O)c12 | > 50 µM | > 50 µM | > 50 µM | > 50 µM | > 50 µM | > 50 µM
25 | O=c1[nH]cc(F)c(=O)[nH]1 [FLUOROURACIL] | 9.85 µM | > 50 µM | 17.2 µM | 15.5 µM | 9.67 µM | 16.6 µM
